Format in all cases: functional
Assay [1] has as its system Candida albicans. As to the kind of experiment: Antifungal activity against Candida albicans ATCC Y0109 after 24 hrs by micro-broth dilution method. Particulars: ATCC Y0109, 24 h. In outline: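 ATCC quality-control strain, tested in every assay. NCCLS M27-A2 broth microdilution. Compounds were dissolved in DMSO, serially diluted in growth medium, inoculated and incubated at 35 °C, with growth read at 24 h. MIC80 is the first well with about 80% growth reduction relative to the drug-free control. Each test was run three times and the mean of replicates taken.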

Another assay concerns Cryptococcus neoformans. As to the kind of experiment: Antifungal activity against Cryptococcus neoformans ATCC BLS108 after 72 hrs by micro-broth dilution method. Particulars: ATCC BLS108, 72 h. In outline:
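Quality-control ATCC strain included in each assay. Microbroth dilution per NCCLS M27-A2. DMSO-dissolved compounds were serially diluted in growth medium, inoculated and held at 35 °C, with MIC read at 72 h. MIC80 is the first well showing about 80% growth reduction versus the drug-free well. Tests were done in triplicate and the mean reported.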

The test system of the next assay is Nannizzia gypsea. The experiment in a line: Antifungal activity against Microsporum gypseum clinical isolate by micro-broth dilution method. In a few lines: (§1)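 Clinical isolate. MIC by broth microdilution following the NCCLS M27-A2 reference method for yeasts. Compounds were dissolved in DMSO, serially diluted in growth medium, inoculated and incubated at 35 °C. MIC80 is the first well with about 80% less growth than the drug-free well. Each test was run three times and the mean of replicates reported.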

In the next assay the test system is Trichophyton rubrum. The experiment in a line: Antifungal activity against Trichophyton rubrum clinical isolate by micro-broth dilution method. In outline:
as §1

The subject of a further assay is Candida parapsilosis. As to the kind of experiment: Antifungal activity against Candida parapsilosis clinical isolate by micro-broth dilution method. Particulars: Lodderomyces parapsilosis. In outline: as §1
A further assay has as its system Candida tropicalis. The experiment in a line: Antifungal activity against Candida tropicalis clinical isolate by micro-broth dilution method. In outline:
as §1

A further assay has as its system Aspergillus fumigatus. The experiment in a line: Antifungal activity against Aspergillus fumigatus clinical isolate by micro-broth dilution method. In outline:
as §1

A short description of assay [2]: Antifungal activity against Fonsecaea compacta clinical isolate by micro-broth dilution method. In a few lines: as §1
For assay [3], the system named is Candida albicans. As to the kind of experiment: Ratio of voriconazole MIC80 to compound MIC80 for Candida albicans ATCC Y0109.

The record followed here is ChEMBL document CHEMBL1795297, “Design, synthesis and molecular docking studies of novel triazole as antifungal agent” (2011).

Converted amounts (≈) assume the structure as drawn.

Turning to `CC(=O)Nc1ccc(N2CCN(CC(O)(Cn3cncn3)c3ccc(F)cc3F)CC2)c(C(F)(F)F)c1` (centres undefined), the MIC80 with Candida albicans [1] came out at 0.0625 µg/mL (≈ 0.119 µM); against Cryptococcus neoformans, 0.25 µg/mL (≈ 0.477 µM); in the assay on Nannizzia gypsea it was 1 µg/mL (≈ 1.91 µM); in the assay on Trichophyton rubrum it was 1 µg/mL (≈ 1.91 µM); with Candida parapsilosis it was 0.25 µg/mL (≈ 0.477 µM); against Candida tropicalis, 0.25 µg/mL (≈ 0.477 µM). Moreover, the MIC80 against Aspergillus fumigatus was more than 64 µg/mL; in assay [2], 1 µg/mL (≈ 1.91 µM).

`COc1ccc(C(=O)Nc2ccc(N3CCN(CC(O)(Cn4cncn4)c4ccc(F)cc4F)CC3)c(C(F)(F)F)c2)cc1` (centres undefined): the MIC80 in the assay on Candida albicans [1], in the assay with Cryptococcus neoformans, against Nannizzia gypsea, against Trichophyton rubrum, with Candida parapsilosis and in the assay with Candida tropicalis was 1 µg/mL (≈ 1.62 µM) each time. Further, the MIC80 in the assay on Aspergillus fumigatus turned out to be 4 µg/mL (≈ 6.49 µM); in assay [2], 16 µg/mL (≈ 25.9 µM).

As to `O=C(Nc1ccc(N2CCN(CC(O)(Cn3cncn3)c3ccc(F)cc3F)CC2)c(C(F)(F)F)c1)c1ccc(Cl)cc1` (centres undefined), the MIC80 in the assay with Candida albicans [1] was 4 µg/mL (≈ 6.44 µM); against Cryptococcus neoformans it was more than 64 µg/mL; in the assay with Nannizzia gypsea, 0.25 µg/mL (≈ 0.403 µM); in the assay with Trichophyton rubrum, 4 µg/mL (≈ 6.44 µM); with Candida parapsilosis, 0.25 µg/mL (≈ 0.403 µM); in the assay with Candida tropicalis, 1 µg/mL (≈ 1.61 µM). The MIC80 (in the assay with Aspergillus fumigatus; in assay [2]) was 4 µg/mL (≈ 6.44 µM) in each case.

Turning to `O=C(Nc1ccc(N2CCN(CC(O)(Cn3cncn3)c3ccc(F)cc3F)CC2)c(C(F)(F)F)c1)c1ccccc1` (centres undefined), the MIC80 is 1 µg/mL (≈ 1.7 µM) with Candida albicans [1]; 0.25 µg/mL (≈ 0.426 µM) against Cryptococcus neoformans; 1 µg/mL (≈ 1.7 µM) in the assay with Nannizzia gypsea; 1 µg/mL (≈ 1.7 µM) in the assay with Trichophyton rubrum; 0.25 µg/mL (≈ 0.426 µM) against Candida parapsilosis; 1 µg/mL (≈ 1.7 µM) against Candida tropicalis. Besides, the MIC80 (in the assay on Aspergillus fumigatus; in assay [2]) was 4 µg/mL (≈ 6.82 µM) throughout.

On to `CCC(C)n1ncn(-c2ccc(N3CCN(c4ccc(OCC5COC(Cn6cncn6)(c6ccc(Cl)cc6Cl)O5)cc4)CC3)cc2)c1=O` (centres undefined) [ITRACONAZOLE], for which the MIC80 against Candida albicans [1] came to 1 µg/mL (≈ 1.42 µM); in the assay with Cryptococcus neoformans, 1 µg/mL (≈ 1.42 µM); against Nannizzia gypsea it was 0.0156 µg/mL (≈ 0.0221 µM); against Trichophyton rubrum it was 0.0156 µg/mL (≈ 0.0221 µM); against Candida parapsilosis it was 0.25 µg/mL (≈ 0.354 µM); against Candida tropicalis, 0.25 µg/mL (≈ 0.354 µM). The figures for the MIC80 (against Aspergillus fumigatus; in assay [2]) were 1 µg/mL (≈ 1.42 µM) and 0.25 µg/mL (≈ 0.354 µM), respectively.

Turning to `O=C(/C=C/c1ccccc1)Nc1ccc(N2CCN(CC(O)(Cn3cncn3)c3ccc(F)cc3F)CC2)c(C(F)(F)F)c1` (centres undefined), the MIC80 against Candida albicans [1] is 0.00097 µg/mL (≈ 0.00158 µM); in the assay on Cryptococcus neoformans, 0.25 µg/mL (≈ 0.408 µM); against Aspergillus fumigatus, 4 µg/mL (≈ 6.53 µM). Besides, the Ratio with Candida albicans [3] is on record as 16.

As for `Cc1ccc(C(=O)Nc2ccc(N3CCN(CC(O)(Cn4cncn4)c4ccc(F)cc4F)CC3)c(C(F)(F)F)c2)cc1` (centres undefined), the MIC80 in the assay with Candida albicans [1] was 1 µg/mL (≈ 1.67 µM); against Cryptococcus neoformans, 1 µg/mL (≈ 1.67 µM); against Nannizzia gypsea, 1 µg/mL (≈ 1.67 µM); against Trichophyton rubrum it was 4 µg/mL (≈ 6.66 µM); against Candida parapsilosis, 0.25 µg/mL (≈ 0.416 µM); against Candida tropicalis, 1 µg/mL (≈ 1.67 µM). Also, the MIC80 in the assay with Aspergillus fumigatus is 64 µg/mL (≈ 107 µM); in [2], 16 µg/mL (≈ 26.6 µM).

In the case of `CCCCCCCC(=O)Nc1ccc(N2CCN(CC(O)(Cn3cncn3)c3ccc(F)cc3F)CC2)c(C(F)(F)F)c1` (centres undefined), the MIC80 with Candida albicans [1] was 0.25 µg/mL (≈ 0.411 µM); in the assay on Cryptococcus neoformans it was 16 µg/mL (≈ 26.3 µM); in the assay with Nannizzia gypsea, 0.25 µg/mL (≈ 0.411 µM); with Trichophyton rubrum, 4 µg/mL (≈ 6.57 µM); against Candida parapsilosis, 4 µg/mL (≈ 6.57 µM); against Candida tropicalis it was 16 µg/mL (≈ 26.3 µM). Moreover, the MIC80 in the assay with Aspergillus fumigatus was more than 64 µg/mL; in assay [2], 4 µg/mL (≈ 6.57 µM).

Regarding `O=C(Nc1ccc(N2CCN(CC(O)(Cn3cncn3)c3ccc(F)cc3F)CC2)c(C(F)(F)F)c1)c1ccc(F)cc1` (centres undefined), the MIC80 was found to be 4 µg/mL (≈ 6.62 µM) with Candida albicans [1]; 16 µg/mL (≈ 26.5 µM) in the assay on Cryptococcus neoformans; 1 µg/mL (≈ 1.65 µM) against Nannizzia gypsea; 4 µg/mL (≈ 6.62 µM) in the assay with Trichophyton rubrum; 0.25 µg/mL (≈ 0.414 µM) with Candida parapsilosis; 1 µg/mL (≈ 1.65 µM) in the assay on Candida tropicalis. Also, the MIC80 (with Aspergillus fumigatus; in [2]) was 4 µg/mL (≈ 6.62 µM) in each case.

With `O=C(Nc1ccc(N2CCN(CC(O)(Cn3cncn3)c3ccc(F)cc3F)CC2)c(C(F)(F)F)c1)c1ccc(OC(F)(F)F)cc1` (centres undefined), the MIC80 against Candida albicans [1] came out at 16 µg/mL (≈ 23.9 µM); in the assay with Cryptococcus neoformans, 16 µg/mL (≈ 23.9 µM); in the assay with Nannizzia gypsea it was 4 µg/mL (≈ 5.97 µM); in the assay on Trichophyton rubrum, 16 µg/mL (≈ 23.9 µM); in the assay with Candida parapsilosis it was 4 µg/mL (≈ 5.97 µM); in the assay on Candida tropicalis, 4 µg/mL (≈ 5.97 µM). Also, the MIC80 against Aspergillus fumigatus came to 64 µg/mL (≈ 95.4 µM); in [2], 16 µg/mL (≈ 23.9 µM).

Regarding `CCC(=O)Nc1ccc(N2CCN(CC(O)(Cn3cncn3)c3ccc(F)cc3F)CC2)c(C(F)(F)F)c1` (centres undefined), the MIC80 against Candida albicans [1] was found to be 0.25 µg/mL (≈ 0.464 µM); with Cryptococcus neoformans, 1 µg/mL (≈ 1.86 µM); in the assay with Nannizzia gypsea, 1 µg/mL (≈ 1.86 µM); in the assay on Trichophyton rubrum, 1 µg/mL (≈ 1.86 µM); against Candida parapsilosis it was 1 µg/mL (≈ 1.86 µM); with Candida tropicalis, 0.25 µg/mL (≈ 0.464 µM). For the same compound, the MIC80 against Aspergillus fumigatus turned out to be 16 µg/mL (≈ 29.7 µM); in assay [2] it was 4 µg/mL (≈ 7.43 µM).
